Results on three compounds are retold here after ChEMBL document CHEMBL5252569, “Synthesis and biological evaluation of new β-D-N4-hydroxycytidine analogs against SARS-CoV-2, influenza viruses and DENV-2” (Bioorg Med Chem Lett, 2023).

pEC50: −log10 of the molar value.

The term CC50 denotes the concentration at which the toxic effect on the cells reaches its halfway point. What is called pEC50 is the EC50 on a negative log10 scale, so that one unit is a factor of ten.

The subject of one series is Influenza A virus. Nature of the series: Potency index, ratio of ribavirin EC50 to test compound EC50 for antiviral activity against Influenza A virus A/Puerto Rico/8/34 (H1N1) infected in MDCK cells assessed as reduction in virus-induced cytopathic effect pre-infected with cells for 1 hrs followed by compound addition and measured after 3 days by fluorescein diacetate-based cell viability assay. The class given is functional. To be noted: time 3 day.
Regarding `CC(C)C(=O)ONc1ccn([C@@H]2O[C@H](CO)[C@@H](O)[C@H]2O)c(=O)n1`, the “Ratio EC50” value is listed as 6.

Tested on in the next series: not listed separately
Description: (§1) Cytotoxicity against hamster BHK-21 cells incubated for 4 days by MTS assay. The class given is toxicity, cell-based, Mesocricetus auratus. To be noted: BHK-21 cells, time 4 day. In general terms: Tetrazolium assays rely on reduction of a dye to a coloured formazan, in cell work by metabolically active cells.
Regarding `CCOC(=O)[C@H](C)Nc1ccn([C@@H]2O[C@H](CO)[C@@H](O)[C@H]2O)c(=O)n1`, the CC50 at 96 h came out at 100 µM.

Regarding `CCOC(=O)[C@H](Cc1ccccc1)Nc1ccn([C@@H]2O[C@H](CO)[C@@H](O)[C@H]2O)c(=O)n1`, the CC50 at 96 h amounted to 100 µM.

The subject of the next series is BHK-21. The description is as §1. The class given is toxicity, cell-based, Mesocricetus auratus. To be noted: bhk-21, 96 h, time 4 day.
The compound `CC(C)C(=O)ONc1ccn([C@@H]2O[C@H](CO)[C@@H](O)[C@H]2O)c(=O)n1` gave a CC50 of 10.8 µM.

For the next series, the system named is SARS-CoV-2. Nature of the series: Potency index, ratio of beta-D-N4-hydroxycytidine EC50 to test compound EC50 for antiviral activity against antiviral activity against SARS-CoV-2 (hCoV-19/Korea/KCDC-06/2020) infected in African green monkey Vero cells preincubated with cells for 24 hrs followed by viral infection and measured after 24 hrs by DAPI-staining based fluorescence assay. The class given is functional, Severe acute respiratory syndrome coronavirus 2. To be noted: time 48 hrs.
For the compound `CC(C)C(=O)ONc1ccn([C@@H]2O[C@H](CO)[C@@H](O)[C@H]2O)c(=O)n1`, the “Ratio EC50” value was over 4.7.

For the next series, the system named is Vero. Description: Cytotoxicity against African green monkey Vero cells assessed as reduction in cell viability incubated for 24 hrs by MTT assay. The class given is toxicity, cell-based. Conditions: chlorocebus sabaeus, vero, 24 h. The essentials:
(§2)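 Viability of non-infected or infected cells (Vero CCL-81 or MDCK CCL-34) measured by MTT; CC50 calculated by nonlinear regression.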
Regarding `CCOC(=O)[C@H](C)Nc1ccn([C@@H]2O[C@H](CO)[C@@H](O)[C@H]2O)c(=O)n1`, the CC50 is over 100 µM.

Turning to `CCOC(=O)[C@H](Cc1ccccc1)Nc1ccn([C@@H]2O[C@H](CO)[C@@H](O)[C@H]2O)c(=O)n1`, the CC50 is over 100 µM.

In another series the test system is Influenza B virus. Nature of the series: Potency index, ratio of ribavirin EC50 to test compound EC50 for antiviral activity against Influenza B virus B/Lee/40 infected in MDCK cells assessed as reduction in virus-induced cytopathic effect pre-infected with cells for 1 hrs followed by compound addition and measured after 3 days by fluorescein diacetate-based cell viability assay. The class given is functional. To be noted: time 3 day. (Cytopathic effects are the visible damage that an infection or toxin causes in cultured cells.)
As for `CC(C)C(=O)ONc1ccn([C@@H]2O[C@H](CO)[C@@H](O)[C@H]2O)c(=O)n1`, the “Ratio EC50” value turned out to be 10.

For another series, the system named is dengue virus type 2. Description: Potency index, ratio of […] for antiviral activity against Dengue virus 2 infected in hamster BHK-21 cells incubated for 48 hrs by renilla luciferase based assay. The class given is functional.
Conditions: not given
With `CC(C)C(=O)ONc1ccn([C@@H]2O[C@H](CO)[C@@H](O)[C@H]2O)c(=O)n1`, the “Ratio EC50” value stood at 3.

A further series has as its system SARS-CoV-2. Description: Potency index, ratio of remdesivir EC50 to test compound EC50 for antiviral activity against SARS-CoV-2 (hCoV-19/Korea/KCDC-06/2020) infected in African green monkey Vero cells preincubated with cells for 24 hrs followed by viral infection and measured after 24 hrs by DAPI-staining based fluorescence assay. The class given is functional, Severe acute respiratory syndrome coronavirus 2. Conditions: time 48 hrs.
For `CC(C)C(=O)ONc1ccn([C@@H]2O[C@H](CO)[C@@H](O)[C@H]2O)c(=O)n1`, the “Ratio EC50” value is listed as 3.

Another series relates to dengue virus type 2. Nature of the series: Antiviral activity against Dengue virus 2 infected in hamster BHK-21 cells incubated for 48 hrs by renilla luciferase based assay. Conditions: BHK-21, 48 h. The class given is functional, organism-based. The essentials: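 DENV-2 replicon-bearing BHK-21 cells (DENV2-BHK); replication read out with a Renilla luciferase assay system; EC50 calculated by nonlinear regression.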
On to `CCOC(=O)[C@H](C)Nc1ccn([C@@H]2O[C@H](CO)[C@@H](O)[C@H]2O)c(=O)n1`, for which the pEC50 is 4.00.

The compound `CCOC(=O)[C@H](Cc1ccccc1)Nc1ccn([C@@H]2O[C@H](CO)[C@@H](O)[C@H]2O)c(=O)n1` gave a pEC50 of 4.00.

For `CC(C)C(=O)ONc1ccn([C@@H]2O[C@H](CO)[C@@H](O)[C@H]2O)c(=O)n1`, the pEC50 is 5.40.

In the next series the test system is Influenza A virus. Description: Antiviral activity against Influenza A virus A/Hong Kong/8/68 (H3N2) infected in MDCK cells assessed as reduction in virus-induced cytopathic effect pre-infected with cells for 1 hrs followed by compound addition and measured after 3 days by fluorescein diacetate-based cell viability assay.
Conditions: not given
The class given is functional, organism-based.
With `CCOC(=O)[C@H](C)Nc1ccn([C@@H]2O[C@H](CO)[C@@H](O)[C@H]2O)c(=O)n1`, the pEC50 is under 4.00.

`CCOC(=O)[C@H](Cc1ccccc1)Nc1ccn([C@@H]2O[C@H](CO)[C@@H](O)[C@H]2O)c(=O)n1`: the pEC50 is under 4.00.

On to `CC(C)C(=O)ONc1ccn([C@@H]2O[C@H](CO)[C@@H](O)[C@H]2O)c(=O)n1`, for which the pEC50 is 5.14.

For the next series, the system named is MDCK. Nature of the series: Cytotoxicity against MDCK cells assessed as reduction in cell viability measured for 48 hrs by MTT assay. The class given is toxicity, cell-based, Canis lupus familiaris. Conditions: dog, mdck, 48 h. The essentials:
as §2
With `CCOC(=O)[C@H](C)Nc1ccn([C@@H]2O[C@H](CO)[C@@H](O)[C@H]2O)c(=O)n1`, the CC50 was over 100 µM.

On to `CCOC(=O)[C@H](Cc1ccccc1)Nc1ccn([C@@H]2O[C@H](CO)[C@@H](O)[C@H]2O)c(=O)n1`, for which the CC50 was over 100 µM.

A further series concerns dengue virus type 2. Description: Potency index, ratio of MK-4482 EC50 to test compound EC50 for antiviral activity against Dengue virus 2 infected in hamster BHK-21 cells incubated for 48 hrs by renilla luciferase based assay. The class given is functional.
Conditions: not given
As to `CC(C)C(=O)ONc1ccn([C@@H]2O[C@H](CO)[C@@H](O)[C@H]2O)c(=O)n1`, the “Ratio EC50” value amounted to 5.9.

A further series deals with SARS-CoV-2. Nature of the series: Potency index, ratio of MK-4482 EC50 to test compound EC50 for antiviral activity against antiviral activity against SARS-CoV-2 (hCoV-19/Korea/KCDC-06/2020) infected in African green monkey Vero cells preincubated with cells for 24 hrs followed by viral infection and measured after 24 hrs by DAPI-staining based fluorescence assay. The class given is functional, Severe acute respiratory syndrome coronavirus 2. To be noted: time 48 hrs.
For the compound `CC(C)C(=O)ONc1ccn([C@@H]2O[C@H](CO)[C@@H](O)[C@H]2O)c(=O)n1`, the “Ratio EC50” value was 3.4.

In a further series the test system is Influenza B virus. Nature of the series: Antiviral activity against Influenza B virus B/Lee/40 infected in MDCK cells assessed as reduction in virus-induced cytopathic effect pre-infected with cells for 1 hrs followed by compound addition and measured after 3 days by fluorescein diacetate-based cell viability assay. The class given is functional, organism-based. Conditions: B/Lee/40, MDCK.
As for `CCOC(=O)[C@H](C)Nc1ccn([C@@H]2O[C@H](CO)[C@@H](O)[C@H]2O)c(=O)n1`, the pEC50 was under 4.00.

Turning to `CCOC(=O)[C@H](Cc1ccccc1)Nc1ccn([C@@H]2O[C@H](CO)[C@@H](O)[C@H]2O)c(=O)n1`, the pEC50 was under 4.00.

As to `CC(C)C(=O)ONc1ccn([C@@H]2O[C@H](CO)[C@@H](O)[C@H]2O)c(=O)n1`, the pEC50 is 5.47.

A further series relates to Influenza A virus. Nature of the series: Antiviral activity against Influenza A virus A/Puerto Rico/8/34 (H1N1) infected in MDCK cells assessed as reduction in virus-induced cytopathic effect pre-infected with cells for 1 hrs followed by compound addition and measured after 3 days by fluorescein diacetate-based cell viability assay. The class given is functional, organism-based.
Conditions: not given
Turning to `CCOC(=O)[C@H](C)Nc1ccn([C@@H]2O[C@H](CO)[C@@H](O)[C@H]2O)c(=O)n1`, the pEC50 is under 4.00.

On to `CCOC(=O)[C@H](Cc1ccccc1)Nc1ccn([C@@H]2O[C@H](CO)[C@@H](O)[C@H]2O)c(=O)n1`, for which the pEC50 was under 4.00.

On to `CC(C)C(=O)ONc1ccn([C@@H]2O[C@H](CO)[C@@H](O)[C@H]2O)c(=O)n1`, for which the pEC50 was 5.24.

For the next series, the system named is Influenza A virus. Description: Potency index, ratio of ribavirin EC50 to test compound EC50 for antiviral activity against Influenza A virus A/Hong Kong/8/68 (H3N2) infected in MDCK cells assessed as reduction in virus-induced cytopathic effect pre-infected with cells for 1 hrs followed by compound addition and measured after 3 days by fluorescein diacetate-based cell viability assay. The class given is functional. Conditions: time 3 day.
`CC(C)C(=O)ONc1ccn([C@@H]2O[C@H](CO)[C@@H](O)[C@H]2O)c(=O)n1`: the “Ratio EC50” value is reported as 5.

Another series deals with Influenza B virus. Description: Potency index, ratio of MK-4482 EC50 to test compound EC50 for antiviral activity against Influenza B virus B/Lee/40 infected in MDCK cells assessed as reduction in virus-induced cytopathic effect pre-infected with cells for 1 hrs followed by compound addition and measured after 3 days by fluorescein diacetate-based cell viability assay. Conditions: time 3 day. The class given is functional.
For the compound `CC(C)C(=O)ONc1ccn([C@@H]2O[C@H](CO)[C@@H](O)[C@H]2O)c(=O)n1`, the “Ratio EC50” value amounted to 7.

In a further series the test system is Influenza B virus. Nature of the series: Potency index, ratio of T-705 EC50 to test compound EC50 for antiviral activity against Influenza B virus B/Lee/40 infected in MDCK cells assessed as reduction in virus-induced cytopathic effect pre-infected with cells for 1 hrs followed by compound addition and measured after 3 days by fluorescein diacetate-based cell viability assay. The class given is functional. Conditions: time 3 day.
In the case of `CC(C)C(=O)ONc1ccn([C@@H]2O[C@H](CO)[C@@H](O)[C@H]2O)c(=O)n1`, the “Ratio EC50” value turned out to be 2.

The subject of the next series is SARS-CoV-2. Description: Antiviral activity against SARS-CoV-2 (hCoV-19/Korea/KCDC-06/2020) infected in African green monkey Vero cells preincubated with cells for 24 hrs followed by viral infection and measured after 24 hrs by DAPI-staining based fluorescence assay. The class given is functional, organism-based. To be noted: Severe acute respiratory syndrome coronavirus 2, hCoV-19/Korea/KCDC-06/2020, Vero.
In the case of `CCOC(=O)[C@H](C)Nc1ccn([C@@H]2O[C@H](CO)[C@@H](O)[C@H]2O)c(=O)n1`, the pEC50 is under 4.00.

Compound `CCOC(=O)[C@H](Cc1ccccc1)Nc1ccn([C@@H]2O[C@H](CO)[C@@H](O)[C@H]2O)c(=O)n1` showed a pEC50 of under 4.00.

`CC(C)C(=O)ONc1ccn([C@@H]2O[C@H](CO)[C@@H](O)[C@H]2O)c(=O)n1` had a pEC50 of 5.46.
